ChEMBL document CHEMBL4145441, “Discovery of N-(5-((5-chloro-4-((2-(isopropylsulfonyl)phenyl)amino)pyrimidin-2-yl)amino)-4-methoxy-2-(4-methyl-1,4-diazepan-1-yl)phenyl)acrylamide (CHMFL-ALK/EGFR-050) as a potent ALK/EGFR dual kinase inhibitor capable of overcoming a variety of ALK/EGFR associated drug resistant mutants in NSCLC” (Eur J Med Chem, 2017)
Activity calls are given as the source filed them. The rule behind the calls is not given here.

Key:
PC-9 = assay: Induction of apoptosis in human PC9 cells assessed as increase in cleaved caspase-3 expression level at 300 nM to 1 uM after 24 hrs by Western blot method; format: functional, cell-based
[1] = target: T1, Epidermal growth factor receptor (Homo sapiens, UniProt P00533); assay: Inhibition of EGFR phosphorylation at Y1068 in human A549 cells at 300 nM after 4 hrs by immunoblotting method; format: cell-based
[2] = Oral bioavailability in Sprague-Dawley rat at 10 mg/kg; format: ADME, organism-based; conditions: in vivo
Method in brief: (§1)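 Pharmacokinetics in rats given a single dose either intravenously at 1 mg/kg or orally at 10 mg/kg. Plasma parameters derived include AUC0-t, AUC0-∞, MRT(0-t), Cmax, Tmax, T1/2 and oral F (%).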

A549 = assay: Antiproliferative activity against human A549 cells harboring wild-type EGFR after 72 hrs by CellTiter-Glo assay; format: functional; conditions: A549, 72 h
[3] = target: Epidermal growth factor receptor (Homo sapiens, UniProt P00533, L858R/T790M); assay: Inhibition of recombinant human GST-tagged EGFR L858R/T790M mutant expressed in Baculovirus expression system using Tyr 4 peptide as substrate after 1 hr in presence of ATP by Z-LYTE assay
Homo sapiens [4] = species: Homo sapiens; assay: Selectivity index, ratio of IC50 for recombinant human GST-tagged EGFR L858R mutant to IC50 for recombinant human GST-tagged EGFR L858R/T790M mutant
[5] = system: Epidermal growth factor receptor (Homo sapiens), P00533 [L858R,T790M,C797S]; assay: Inhibition of full length EGFR L858R/T790M/C797S mutant (unknown origin) expressed in mouse BAF3 cells assessed as decrease in cell proliferation after 72 hrs by CellTiter-Glo assay; format: cell-based
[6] = target: T1, Epidermal growth factor receptor; assay: Inhibition of EGFR in human A549 cells assessed as reduction in EGF-induced AKT phosphorylation at Thr308 residue up to 3 uM after 4 hrs by immunoblotting method; format: cell-based
NCI-H1975 [7] = assay: Cell cycle arrest in human NCI-H1975 cells assessed as accumulation at G0/G1 phase at 0.03 to 1 uM after 24 hrs by propidium iodide/RNase staining-based flow cytometry; format: functional
[8] = AUC (0 to t) in Sprague-Dawley rat at 1 mg/kg, iv; format: ADME, organism-based; conditions: in vivo
Method in brief: (§2)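 Rats dosed once intravenously at 1 mg/kg or orally at 10 mg/kg. Plasma exposure parameters derived: AUC0-t, AUC0-∞, MRT(0-t), Cmax, Tmax, T1/2 and oral bioavailability (F%). Values reported as mean ± spread.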

[9] = target: ALK tyrosine kinase receptor (Homo sapiens, UniProt Q9UM73, F1174L); assay: Inhibition of recombinant human N-terminal GST/His6-fused ALK F1174L mutant expressed in Sf9 insect cells using Tyr 1 peptide as substrate after 1 hr by Z-LYTE assay
[10] = Antiproliferative activity against CHO cells after 72 hrs by CellTiter-Glo assay; format: cell-based, Cricetulus griseus; conditions: chinese hamster
NCI-H3122 = assay: Induction of apoptosis in human NCI-H3122 cells assessed as increase in cleaved PARP expression level at 300 nM after 24 hrs by Western blot method; format: functional, cell-based
NCI-H1975 [11] = assay: Antitumor activity against human NCI-H1975 cells xenografted in nu/nu mouse assessed as tumor growth inhibition at 40 mg/kg, po qd administered for 21 days; conditions: 504 h, read-out: TGI
[12] = target: T2, ALK tyrosine kinase receptor (Homo sapiens, UniProt Q9UM73); assay: Inhibition of ALK in human NCI-H3122 cells harboring EML4-fused ALK assessed as reduction in ALK-induced ERK phosphorylation at Thr202/Tyr204 residues up to 3 uM after 2 hrs by immunoblot method; format: cell-based
[13] = system: ALK tyrosine kinase receptor (Homo sapiens), Q9UM73 [C1156Y]
[14] = target: T2, ALK tyrosine kinase receptor; assay: Inhibition of recombinant human wild-type GST-tagged ALK expressed in Baculovirus expression system using Tyr 1 peptide as substrate after 1 hr by Z-LYTE assay
Target sequence in this assay (Q9UM73 whole entry, the tested form may be a part): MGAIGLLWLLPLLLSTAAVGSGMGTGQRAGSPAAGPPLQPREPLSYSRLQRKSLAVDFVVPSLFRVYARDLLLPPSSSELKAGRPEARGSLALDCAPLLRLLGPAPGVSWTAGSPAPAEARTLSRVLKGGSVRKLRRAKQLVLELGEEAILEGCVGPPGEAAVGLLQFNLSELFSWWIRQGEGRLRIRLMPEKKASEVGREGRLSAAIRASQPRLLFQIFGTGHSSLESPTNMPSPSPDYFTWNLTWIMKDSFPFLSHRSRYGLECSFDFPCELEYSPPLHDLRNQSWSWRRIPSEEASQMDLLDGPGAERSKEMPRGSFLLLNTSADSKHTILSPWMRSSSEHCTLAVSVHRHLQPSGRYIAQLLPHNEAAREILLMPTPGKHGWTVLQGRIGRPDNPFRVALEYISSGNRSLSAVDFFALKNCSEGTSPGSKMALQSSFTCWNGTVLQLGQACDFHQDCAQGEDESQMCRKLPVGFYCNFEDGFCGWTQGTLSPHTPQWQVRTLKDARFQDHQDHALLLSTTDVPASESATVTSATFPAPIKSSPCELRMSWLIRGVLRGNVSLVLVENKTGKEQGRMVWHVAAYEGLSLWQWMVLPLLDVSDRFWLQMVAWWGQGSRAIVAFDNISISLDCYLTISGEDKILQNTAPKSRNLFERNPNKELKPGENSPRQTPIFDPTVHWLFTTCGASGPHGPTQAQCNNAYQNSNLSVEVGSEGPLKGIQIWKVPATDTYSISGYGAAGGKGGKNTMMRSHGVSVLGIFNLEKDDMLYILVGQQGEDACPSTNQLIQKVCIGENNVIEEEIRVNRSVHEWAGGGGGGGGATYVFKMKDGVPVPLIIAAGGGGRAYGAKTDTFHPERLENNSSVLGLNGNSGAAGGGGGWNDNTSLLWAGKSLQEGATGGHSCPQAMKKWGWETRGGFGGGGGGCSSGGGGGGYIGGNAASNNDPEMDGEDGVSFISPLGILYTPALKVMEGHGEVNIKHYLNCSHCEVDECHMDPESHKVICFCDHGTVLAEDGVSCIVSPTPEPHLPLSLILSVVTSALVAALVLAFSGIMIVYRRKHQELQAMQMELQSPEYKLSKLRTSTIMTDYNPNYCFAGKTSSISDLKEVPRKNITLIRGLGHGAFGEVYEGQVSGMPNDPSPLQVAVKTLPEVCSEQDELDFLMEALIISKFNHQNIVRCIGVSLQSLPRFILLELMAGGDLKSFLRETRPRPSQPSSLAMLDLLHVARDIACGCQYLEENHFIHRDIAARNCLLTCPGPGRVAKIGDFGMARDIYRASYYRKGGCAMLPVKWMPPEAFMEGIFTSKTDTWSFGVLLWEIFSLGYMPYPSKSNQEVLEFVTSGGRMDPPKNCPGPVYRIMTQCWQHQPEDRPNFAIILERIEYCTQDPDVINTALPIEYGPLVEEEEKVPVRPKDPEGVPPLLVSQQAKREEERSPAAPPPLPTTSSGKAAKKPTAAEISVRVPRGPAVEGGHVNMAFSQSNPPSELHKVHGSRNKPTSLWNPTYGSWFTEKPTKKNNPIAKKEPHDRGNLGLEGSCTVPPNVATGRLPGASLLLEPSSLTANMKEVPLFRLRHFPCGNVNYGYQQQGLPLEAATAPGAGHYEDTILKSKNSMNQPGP

[15] = target: Epidermal growth factor receptor (Homo sapiens, UniProt P00533, L858R); assay: Inhibition of recombinant human GST-tagged EGFR L858R mutant expressed in Baculovirus expression system using Tyr 4 peptide as substrate after 1 hr in presence of ATP by Z-LYTE assay
[16] = system: Epidermal growth factor receptor (Homo sapiens), P00533 [T790M]; assay: Inhibition of TEL-fused EGFR T790M mutant (unknown origin) expressed in mouse BAF3 cells assessed as decrease in cell proliferation after 72 hrs by CellTiter-Glo assay; format: cell-based
[17] = Cmax in Sprague-Dawley rat at 10 mg/kg, po; format: ADME, organism-based; parameters: dose 10 mg/kg, route oral; conditions: in vivo; method in brief: as §2
[18] = target: Epidermal growth factor receptor (Homo sapiens, UniProt P00533, T790M); assay: Inhibition of recombinant human GST-tagged EGFR T790M mutant expressed in Baculovirus expression system using Tyr 4 peptide as substrate after 1 hr in presence of ATP by Z-LYTE assay
Homo sapiens [19] = species: Homo sapiens; assay: Selectivity ratio of GI50 for inhibition of TEL-fused EGFR C797S mutant (unknown origin) expressed in mouse BAF3 cells assessed as decrease in cell proliferation to GI50 for TEL-fused EGFR (unknown origin) expressed in mouse BAF3 cells assessed as decrease in cell proliferation; format: cell-based
NCI-H1975 [20] = assay: Induction of apoptosis in human NCI-H1975 cells assessed as increase in cleaved caspase-3 expression level at 300 nM to 1 uM after 24 hrs by Western blot method; format: functional, cell-based
[21] = target: T1, Epidermal growth factor receptor; assay: Inhibition of TEL-fused EGFR (unknown origin) expressed in mouse BAF3 cells assessed as decrease in cell proliferation after 72 hrs by CellTiter-Glo assay; format: cell-based
NCI-H1975 [22] = assay: Antitumor activity against human NCI-H1975 cells xenografted in po dosed nu/nu mouse assessed as decrease in cell proliferation administered for 21 days by Ki67 staining-based immunohistochemical analysis
[23] = Cmax in Sprague-Dawley rat at 1 mg/kg, iv; format: ADME, organism-based; parameters: dose 1 mg/kg, route intravenous; conditions: in vivo; method in brief: as §2
[24] = system: ALK tyrosine kinase receptor (Homo sapiens), Q9UM73 [F1174L]
[25] = MRT (0 to t) in Sprague-Dawley rat at 10 mg/kg, po; format: ADME, organism-based; conditions: in vivo; method in brief: as §1
[26] = target: T1, Epidermal growth factor receptor; assay: Inhibition of EGFR in human A549 cells assessed as reduction in EGF-induced eIF4E phosphorylation at Ser209 residue up to 3 uM after 4 hrs by immunoblotting method; format: cell-based
NCI-H2122 = assay: Antiproliferative activity against human NCI-H2122 cells harboring wild-type EGFR after 72 hrs by CellTiter-Glo assay; format: functional; conditions: NCI-H2122, 72 h
[27] = Half life in Sprague-Dawley rat at 1 mg/kg, iv; format: ADME, organism-based; conditions: in vivo; method in brief: as §2
[28] = target: ALK tyrosine kinase receptor (Homo sapiens, UniProt Q9UM73, R1275Q); assay: Inhibition of recombinant human N-terminal GST/His6-fused ALK R1275Q mutant expressed in Sf9 insect cells using Tyr 1 peptide as substrate after 1 hr by Z-LYTE assay

T1 sequence (P00533 whole entry): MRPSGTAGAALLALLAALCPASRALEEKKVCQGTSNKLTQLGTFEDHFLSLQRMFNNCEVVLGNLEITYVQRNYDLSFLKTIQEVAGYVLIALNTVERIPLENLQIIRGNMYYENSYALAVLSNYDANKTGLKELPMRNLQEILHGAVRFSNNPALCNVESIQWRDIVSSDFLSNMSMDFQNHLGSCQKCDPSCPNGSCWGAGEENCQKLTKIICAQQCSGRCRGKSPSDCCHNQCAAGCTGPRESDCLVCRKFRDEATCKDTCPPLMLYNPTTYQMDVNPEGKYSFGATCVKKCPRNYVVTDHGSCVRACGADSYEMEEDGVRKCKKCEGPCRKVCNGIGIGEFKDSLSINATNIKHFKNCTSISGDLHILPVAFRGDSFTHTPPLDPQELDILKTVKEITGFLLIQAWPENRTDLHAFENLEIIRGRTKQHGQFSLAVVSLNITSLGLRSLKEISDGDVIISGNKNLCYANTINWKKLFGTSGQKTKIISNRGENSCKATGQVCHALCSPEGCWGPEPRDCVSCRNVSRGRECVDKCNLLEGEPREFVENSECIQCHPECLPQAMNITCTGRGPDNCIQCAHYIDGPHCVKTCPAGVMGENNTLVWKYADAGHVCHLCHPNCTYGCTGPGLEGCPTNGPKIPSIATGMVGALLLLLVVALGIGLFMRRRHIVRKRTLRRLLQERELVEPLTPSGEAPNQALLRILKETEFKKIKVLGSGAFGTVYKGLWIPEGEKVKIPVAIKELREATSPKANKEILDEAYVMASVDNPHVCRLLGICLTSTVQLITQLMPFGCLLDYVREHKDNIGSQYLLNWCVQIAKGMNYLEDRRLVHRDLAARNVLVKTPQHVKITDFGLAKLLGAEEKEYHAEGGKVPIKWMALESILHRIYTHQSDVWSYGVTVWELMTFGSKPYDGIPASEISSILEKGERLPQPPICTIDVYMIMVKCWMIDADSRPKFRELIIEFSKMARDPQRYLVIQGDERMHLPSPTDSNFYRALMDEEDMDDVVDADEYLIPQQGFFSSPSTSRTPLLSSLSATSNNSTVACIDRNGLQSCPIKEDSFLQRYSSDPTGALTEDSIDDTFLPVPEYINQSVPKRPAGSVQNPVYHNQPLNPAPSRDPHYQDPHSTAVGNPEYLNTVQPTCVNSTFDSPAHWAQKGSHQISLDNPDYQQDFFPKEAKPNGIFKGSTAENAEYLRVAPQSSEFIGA
Sequence of ALK tyrosine kinase receptor (Homo sapiens), Q9UM73 [C1156Y] (Q9UM73 whole entry C1156Y, looked up): as the sequence (Q9UM73 whole entry, the tested form may be a part) above, with C1156Y counted along it
Sequence of Epidermal growth factor receptor (Homo sapiens, UniProt P00533, T790M) (P00533 25-1210 T790M limits assumed): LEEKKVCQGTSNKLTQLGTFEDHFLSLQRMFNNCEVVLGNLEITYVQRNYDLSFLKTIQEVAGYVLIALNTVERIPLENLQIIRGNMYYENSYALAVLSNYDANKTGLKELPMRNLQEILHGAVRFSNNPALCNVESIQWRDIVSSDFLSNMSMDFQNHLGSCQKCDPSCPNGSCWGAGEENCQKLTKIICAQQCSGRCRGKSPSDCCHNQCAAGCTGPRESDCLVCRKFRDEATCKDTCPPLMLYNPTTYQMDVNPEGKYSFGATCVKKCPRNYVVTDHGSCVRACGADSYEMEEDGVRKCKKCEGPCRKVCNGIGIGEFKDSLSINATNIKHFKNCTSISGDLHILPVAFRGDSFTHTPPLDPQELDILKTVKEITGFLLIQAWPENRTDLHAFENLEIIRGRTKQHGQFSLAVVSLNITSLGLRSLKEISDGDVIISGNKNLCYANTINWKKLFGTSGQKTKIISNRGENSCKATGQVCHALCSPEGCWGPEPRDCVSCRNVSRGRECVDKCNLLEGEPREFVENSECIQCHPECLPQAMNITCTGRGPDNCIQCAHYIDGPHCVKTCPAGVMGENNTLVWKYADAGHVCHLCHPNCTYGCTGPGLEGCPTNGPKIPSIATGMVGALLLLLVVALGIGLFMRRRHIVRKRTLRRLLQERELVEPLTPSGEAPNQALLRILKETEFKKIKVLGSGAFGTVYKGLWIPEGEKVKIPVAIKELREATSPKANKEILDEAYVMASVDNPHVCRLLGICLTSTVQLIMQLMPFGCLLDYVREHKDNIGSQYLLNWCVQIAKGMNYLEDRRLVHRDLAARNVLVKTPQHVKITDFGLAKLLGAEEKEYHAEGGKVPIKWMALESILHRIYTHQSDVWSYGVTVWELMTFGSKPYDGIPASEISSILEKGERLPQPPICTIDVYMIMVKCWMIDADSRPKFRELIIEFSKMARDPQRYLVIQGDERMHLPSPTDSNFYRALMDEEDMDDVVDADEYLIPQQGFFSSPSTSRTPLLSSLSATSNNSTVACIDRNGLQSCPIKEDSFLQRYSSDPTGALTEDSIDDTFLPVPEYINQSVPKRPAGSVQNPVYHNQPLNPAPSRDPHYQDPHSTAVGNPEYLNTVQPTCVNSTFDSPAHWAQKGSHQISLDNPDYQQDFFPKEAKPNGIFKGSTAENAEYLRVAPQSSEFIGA
Sequence of ALK tyrosine kinase receptor (Homo sapiens), Q9UM73 [F1174L] (Q9UM73 whole entry F1174L): as the sequence (Q9UM73 whole entry, the tested form may be a part) above, with F1174L counted along it

C=CC(=O)Nc1cc(Nc2ncc(Cl)c(Nc3ccccc3S(=O)(=O)C(C)C)n2)c(OC)cc1N1CCCN(C)CC1
Activity (PC-9): Active
inhibition [1]: Active
bioavailability [2]: 16.1%
GI50 (A549): 5600 nM
IC50 [3]: 3.6 nM
Ratio IC50 (Homo sapiens [4]): 20 to 30
GI50 [5]: 1100 nM
inhibition [6]: inactive
Activity (NCI-H1975 [7]): Active
AUC(0-t) [8]: 707 ng·h/mL
IC50 [9]: 0.92 nM
GI50 at 72 h [10]: 1800 nM
Activity (NCI-H3122): Active
inhibition in vivo at 40 mg/kg (NCI-H1975 [11]): 99%
inhibition [12]: Active
GI50 [13]: 6.9 nM
IC50 [14]: 9.8 nM
IC50 [15]: 82.5 nM
GI50 [16]: 8 nM
Cmax [17]: 283 ng/mL
IC50 [18]: 3.9 nM
RatioGI50 (Homo sapiens [19]): 15
Activity (NCI-H1975 [20]): Active
GI50 [21]: 16 nM
Activity (NCI-H1975 [22]): Dose-dependent effect
Cmax [23]: 1490 ng/mL
GI50 [24]: 29 nM
MRT last [25]: 4.12 h
inhibition [26]: inactive
GI50 (NCI-H2122): 1800 nM
half-life [27]: 0.991 h
IC50 [28]: 0.82 nM
